Assay results published in ChEMBL document CHEMBL4017500 (J Med Chem, 2017).
Active and inactive are the calls of the source. The calls are words filed in the database; no cut-off is given here.

Assays:
[1] = Inhibition of bacterial MBP-fused NDM1 expressed in Escherichia coli BL21(DE3) ausing chromacef as substrate preincubated for 20 mins followed by substrate addition measured after 0.3 mins; parameters: species or system Bacteria
Procedure, shortened: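 Preincubated 20 min, then 3 μM substrate (~3×KM) added. A442 followed ~0.3 min at 25 °C. Activity scaled to uninhibited (100%) and no-enzyme (0%) controls, fitted to a Hill-type equation.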

[2] = Inhibition of bacterial MBP-fused NDM1 expressed in Escherichia coli BL21(DE3) ausing fluorocillin as substrate preincubated for 20 mins followed by substrate addition measured at 1 sec time interval for 25 mins by fluorescence assay; parameters: species or system Bacteria
Procedure, shortened: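 NDM-1 pre-incubated 20 min with inhibitor (final 100 μM to 1 nM) in 50 mM HEPES pH 7.0 with 2 mM CHAPS. Reaction started with fluorocillin (final 87 nM, below KM), NDM-1 final 25 pM. Fluorescence read at λex/em 495/525 nm, 10 reads over ~25 min.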

[3] = test system: Bacteria; test: Binding affinity to bacterial CoCoNDM-1 expressed in Escherichia coli BL21(DE3) assessed as metal stripping at 1 to 2 equiv after 30 mins by UV-Visible spectroscopic method
Procedure, shortened: (§1)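 Apo-NDM-1 at 300 μM in 50 mM HEPES, 150 mM NaCl, pH 6.8, loaded with 2 molar equiv CoCl2. […] Absorbance read 300–700 nm at 25 °C as difference spectra against buffer blank, normalized at 700 nm.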

[4] = test system: Bacteria; test: Binding affinity to bacterial CoCoNDM-1 expressed in Escherichia coli BL21(DE3) assessed as metal stripping at 1 to 2 equiv by 1H NMR spectroscopic method
Procedure, shortened: (§2)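 Apo-NDM-1 concentrated to ~1 mM and loaded with 2 equiv CoCl2. Samples in 50 mM HEPES, 150 mM NaCl, 10% D2O, pH 6.8. Compounds from 50–100 mM DMSO stocks titrated in ~5 μL aliquots. 1H spectra recorded at 292 K, 300.16 MHz.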

[5] = test system: Bacteria; test: Binding affinity to bacterial NDM-1 expressed in Escherichia coli BL21(DE3) assessed as intrinsic tryptophan fluorescence quenching up to 32 uM after 30 mins by luminescence spectrometric method relative to control
Procedure, shortened: (§3)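 NDM-1 at 2 μM final in 50 mM HEPES pH 7.5 mixed with compound at 4–32 μM, incubated 30 min. Emission scanned 300–400 nm with excitation at 280 nm. Relative tryptophan fluorescence read at 348 nm, with buffer set to 0% and inhibitor-free NDM-1 to 100%. Control run with 2 μM L-tryptophan in place of enzyme.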

[6] = test system: Bacteria; test: Binding affinity to bacterial NDM-1 expressed in Escherichia coli BL21(DE3) assessed as Zn2+ stripping up to 128 uM after 30 mins by equilibrium dialysis method
Procedure, shortened: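 NDM-1 (8 μM final) in 50 mM HEPES pH 7.5 mixed with compound at 0–128 μM for 30 min. Then dialyzed 4 h against metal-free 50 mM HEPES pH 7.5. Residual Zn(II) measured by ICP-AES at 213.856 nm.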

[7] = Fluorescence quenching activity assessed as reduction in tryptophan fluorescence up to 32 uM after 30 mins by luminescence spectrometric method
Procedure, shortened: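 NDM-1 (2 μM final) in 50 mM HEPES pH 7.5 with compound at 4–32 μM for 30 min. Excitation 280 nm, emission scanned 300–400 nm, intensity taken at 348 nm. Scaled with buffer as 0% and inhibitor-free enzyme as 100%. Free L-tryptophan (2 μM) run as control.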

[8] = Inhibition of bacterial NDM1; parameters: species or system Bacteria
Procedure, shortened: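 Chromogenic NDM-1 assay: enzyme (3 nM) pre-incubated 20 min with ~20 inhibitor concentrations in 50 mM HEPES, 1% DMSO, pH 7.0. Chromacef substrate 3 μM (~3×KM). Absorbance at 442 nm followed ~0.3 min at 25 °C.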

[9] = target: Beta-lactamase VIM-2 (Pseudomonas aeruginosa) (UniProt Q9K2N0); test: Inhibition of Pseudomonas aeruginosa VIM2 expressed in Escherichia coli BL21(DE3) at 50 uM using chromacef as substrate preincubated for 10 mins followed by substrate addition measured after 20 mins by HTS assay relative to control
Procedure, shortened: (§4)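 Colorimetric chromacef screen, final 50 mM HEPES, 2 mM CHAPS, pH 7.0. Substrate added at 3 μM (NDM-1, ~3×KM), 7.2 μM (IMP-1) or 16 μM (VIM-2). […] Percent inhibition calculated.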

[10] = test system: Bacteria; test: Inhibition of bacterial MBP-fused NDM1 expressed in Escherichia coli BL21(DE3) at 50 uM using chromacef as substrate preincubated for 10 mins followed by substrate addition measured after 20 mins by HTS assay relative to control; procedure, shortened: as §4
[11] = target: Metallo-beta-lactamase type 2 (Serratia marcescens) (UniProt P52699); test: Inhibition of Serratia marcescens IMP1 expressed in Escherichia coli BL21(DE3) at 50 uM using chromacef as substrate preincubated for 10 mins followed by substrate addition measured after 20 mins by HTS assay relative to control; procedure, shortened: as §4
Sequence of Metallo-beta-lactamase type 2 (Serratia marcescens) (P52699 19-246 limits assumed): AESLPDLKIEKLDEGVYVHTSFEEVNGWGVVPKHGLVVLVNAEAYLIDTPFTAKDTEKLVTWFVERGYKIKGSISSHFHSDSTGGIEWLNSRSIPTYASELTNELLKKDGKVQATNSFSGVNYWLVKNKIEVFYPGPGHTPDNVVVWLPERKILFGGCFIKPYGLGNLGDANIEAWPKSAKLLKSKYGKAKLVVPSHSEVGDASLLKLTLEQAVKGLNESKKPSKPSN

[12] = test system: Bacteria; test: Binding affinity to bacterial CoCoNDM-1 expressed in Escherichia coli BL21(DE3) assessed as CoCoNDM-1-compound ternary complex formation at 1 to 2 equiv after 30 mins by UV-Visible spectroscopic method; procedure, shortened: as §1
[13] = test system: Bacteria; test: Binding affinity to bacterial CoCoNDM-1 expressed in Escherichia coli BL21(DE3) assessed as CoCoNDM-1-compound ternary complex formation at 1 equiv by 1H […] spectroscopic method
[14] = test system: Bacteria; test: Binding affinity to bacterial NDM-1 expressed in Escherichia coli BL21(DE3) assessed as increase in intrinsic tryptophan fluorescence up to 32 uM after 30 mins by luminescence spectrometric method relative to control; procedure, shortened: as §3
[15] = test system: Bacteria; test: Binding affinity to bacterial CoCoNDM-1 expressed in Escherichia coli BL21(DE3) assessed as CoCoNDM-1-compound ternary complex formation at 3 to 5 equiv by 1H NMR spectroscopic method; procedure, shortened: as §2

With COc1ccc(Nc2cc(C(=O)O)nc(C(=O)O)c2)cc1 as the compound, how does the IC50 [1] read?
Its IC50 is 4.5 µM.

With COc1ccc(CNc2cc(C(=O)O)nc(C(=O)O)c2)cc1 as the compound, how does the IC50 [1] read?
The IC50 was 7.2 µM.

With CC(=O)Nc1cccc(-c2cc(C(=O)O)nc(C(=O)O)c2)c1 as the compound, how does the IC50 [2] read?
The IC50 was 930 nM.

And the IC50 [1]?
The IC50 was 0.99 µM.

For O=C(O)c1cccc(C(=O)NCCc2cccs2)n1, which IC50 [1] is on record?
The IC50 was > 50 µM.

What does the source list for O=C(O)CN(CCN(CC(=O)O)CC(=O)O)CC(=O)O?
Activity [3]: Active; Activity [4]: Active; Activity [5]: < 10%; Activity [6]: Active; Activity [7]: inactive

Which IC50 [1] does the source give for O=C(O)c1cccc(C(=O)NCc2ccc3c(c2)OCO3)n1 here?
Its IC50 is > 50 µM.

For O=C(O)c1cc(Cl)cc(C(=O)O)n1, which IC50 [1] is on record?
Its IC50 is 5 µM.

For COc1ccc(CNC(=O)c2cccc(C(=O)O)n2)cc1, which IC50 [1] is on record?
The IC50 was > 50 µM.

With O=C(O)c1cccc(C(=O)Nc2ccccc2)n1 as the compound, how does the IC50 [1] read?
The IC50 was > 50 µM.

Which IC50 [8] does the source give for N[C@@H](CN[C@@H](CN[C@@H](CC(=O)O)C(=O)O)C(=O)O)C(=O)O here?
Its IC50 is 4 µM.

Which results are given for Oc1c(I)cc(Cl)c2cccnc12?
inhibition [9]: > 60%; inhibition [10]: > 60%; inhibition [11]: > 60%

For CN(C)c1ccc(-c2cc(C(=O)O)nc(C(=O)O)c2)cc1, which IC50 [2] is on record?
The IC50 was 190 nM.

And the IC50 [1]?
The IC50 was 0.57 µM.

Which results are given for O=C(Cc1ccccc1)Nc1cccc(-c2cc(C(=O)O)nc(C(=O)O)c2)c1?
IC50 [2]: 590 nM; IC50 [1]: 0.86 µM

For O=C(O)c1cccc(C(=O)NCCc2ccccc2)n1, which IC50 [1] is on record?
Its IC50 is > 50 µM.

Which IC50 [1] does the source give for CC(C)[C@@H](NC(=O)c1cccc(C(=O)O)n1)C(=O)O here?
Its IC50 is 22 µM.

With O=C(O)c1cccc(C(=O)N2CCCCC2)n1 as the compound, how does the IC50 [1] read?
The IC50 was > 50 µM.

Which inhibition [9] does the source give for c1ccc(C2=NCCS2)nc1 here?
Its inhibition is > 60%.

What about the inhibition [10] of the same compound?
The inhibition was > 60%.

And the inhibition [11]?
The inhibition was > 60%.

For O=C(O)c1cccc(-c2cc(C(=O)O)nc(C(=O)O)c2)c1, which IC50 [2] is on record?
Its IC50 is 200 nM.

What about the IC50 [1] of the same compound?
The IC50 was 0.89 µM.

Which results are given for Oc1ccc[nH]c1=S?
inhibition [9]: > 60%; inhibition [10]: > 60%; inhibition [11]: > 60%

Which IC50 [1] does the source give for O=C(O)CNC(=O)c1cccc(C(=O)O)n1 here?
Its IC50 is 49 µM.

Which results are given for Nc1ccc(-c2cc(C(=O)O)nc(C(=O)O)c2)cc1?
IC50 [2]: 540 nM; IC50 [1]: 1.03 µM

Which IC50 [1] does the source give for CC(C)NC(=O)c1cccc(C(=O)O)n1 here?
The IC50 was > 50 µM.

Which results are given for C[C@H](CS)C(=O)N1CCC[C@H]1C(=O)O?
Activity [12]: Active; Activity [13]: Active; Activity [14]: 10%; Activity [15]: Active; Activity [6]: inactive; Activity [7]: inactive

For O=C(O)c1cc(NCc2ccco2)cc(C(=O)O)n1, which IC50 [1] is on record?
Its IC50 is 4.9 µM.

For COc1cccc(-c2cc(C(=O)O)nc(C(=O)O)c2)c1, which IC50 [2] is on record?
Its IC50 is 1070 nM.

What about the IC50 [1] of the same compound?
Its IC50 is 0.8 µM.

For O=C(O)c1cccc(C(=O)NCc2ccco2)n1, which IC50 [1] is on record?
The IC50 was > 50 µM.
